The source made the active and inactive calls. The calls are words filed in the database; no cut-off is given here.
Tests used:
MCF7 [1] = assay: Repression of cyclinD1 level in MCF7 cells at 7.5 uM relative to control; format: functional, Homo sapiens
In short: (§1)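 MCF-7 cells exposed for 72 h in 5% FBS-supplemented medium over 2.5-7.5 µM. Lysates were run on 10% SDS-PAGE and immunoblotted for cyclin D1 with ECL detection. Band intensity was quantified by densitometry, normalized to β-actin and expressed relative to DMSO control (100%).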

MCF7 [2] = assay: Repression of cyclinD1 level in MCF7 cells at 5 uM relative to control; format: functional, Homo sapiens; in short: as §1
MCF7 [3] = assay: Repression of cyclinD1 level in MCF7 cells at 2.5 uM relative to control; format: functional, Homo sapiens; in short: as §1
MCF7 [4] = assay: Repression of cyclinD1 level in MCF7 cells after 72 hrs; format: functional, cell-based; settings: Homo sapiens, MCF7, 72 h; in short: as §1
MCF7 [5] = assay: Antiproliferative activity against MCF7 cells by MTT assay; format: functional, cell-based; settings: Homo sapiens
In short: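 MCF-7 cells seeded in DMEM/Ham's F-12 with 10% FBS for 24 h, then exposed to test agents in DMSO (final 0.1%) in 5% FBS medium. Vehicle controls got matching DMSO. Medium replaced with 0.5 mM MTT in 10% FBS RPMI 1640 for 2 h at 37 °C, and reduced dye solubilized in DMSO. Six replicates.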

MCF7 [6] = assay: Repression of cyclinD1 level in MCF7 cells at 10 uM; format: functional, cell-based; settings: Homo sapiens

Row | IC50 (MCF7 [4]) [µM] | IC50 (MCF7 [5]) [µM] | SMILES | Activity (MCF7 [1]) [%] | Activity (MCF7 [2]) [%] | Activity (MCF7 [3]) [%] | Activity (MCF7 [6])
1 |  |  | Cc1c(C)c2c(c(C)c1OCc1ccccc1)CCC(C)(COc1ccc(/C=C3\SC(=O)NC3=O)cc1)O2 (stereo not given) | 12 | 42 | 85 | 
2 |  |  | CC(C)=CCOc1c(C)c(C)c2c(c1C)CCC(C)(COc1ccc(/C=C3\SC(=O)NC3=O)cc1Br)O2 (stereo not given) | 53 | 84 | 96 | 
3 |  |  | C=CCOc1c(C)c(C)c2c(c1C)CCC(C)(COc1ccc(/C=C3\SC(=O)NC3=O)cc1Br)O2 (stereo not given) | 105 | 98 | 102 | 
4 |  |  | COc1cc(/C=C2\SC(=O)NC2=O)ccc1OCC1(C)CCc2c(C)c(OCC=C(C)C)c(C)c(C)c2O1 (stereo not given) | 54 | 78 | 95 | 
5 | 6 |  | CCCCOc1c(C)c(C)c2c(c1C)CCC(C)(COc1ccc(/C=C3\SC(=O)NC3=O)cc1C(F)(F)F)O2 (stereo not given) |  |  |  | 
6 | 2.5 |  | C=CCOc1c(C)c(C)c2c(c1C)CCC(C)(COc1ccc(/C=C3\SC(=O)NC3=O)cc1OC)O2 (stereo not given) | 1 | 5 | 34 | 
7 |  |  | C=CCOc1c(C)c(C)c2c(c1C)CCC(C)(COc1ccc(/C=C3\SC(=O)NC3=O)cc1C)O2 (stereo not given) | 8 | 24 | 84 | 
8 |  |  | CC(C)=CCOc1c(C)c(C)c2c(c1C)CCC(C)(COc1ccc(/C=C3\SC(=O)NC3=O)cc1)O2 (stereo not given) | 5 | 21 | 76 | 
9 |  |  | Cc1c(C)c2c(c(C)c1OC(=O)CCC(=O)O)CCC(C)(COc1ccc(/C=C3\SC(=O)NC3=O)cc1)O2 (stereo not given) | 76 | 98 | 115 | 
10 |  |  | CCOc1cc(/C=C2\SC(=O)NC2=O)ccc1OCC1(C)CCc2c(C)c(OCC=C(C)C)c(C)c(C)c2O1 (stereo not given) | 54 | 84 | 107 | 
11 | > 5 |  | C=CCOc1c(C)c(C)c2c(c1C)CCC(C)(COc1ccc(/C=C3\SC(=O)NC3=O)cc1)O2 (stereo not given) | 2 | 42 | 45 | 
12 |  |  | CC(C)=CCOc1c(C)c(C)c2c(c1C)CCC(C)(COc1ccc(/C=C3\SC(=O)NC3=O)cc1-c1ccc(F)cc1)O2 (stereo not given) | 85 | 92 | 87 | 
13 |  |  | C=CCOc1c(C)c(C)c2c(c1C)CCC(C)(COc1ccc(/C=C3\SC(=O)NC3=O)cc1OCC)O2 (stereo not given) | 75 | 87 | 107 | 
14 |  | 5 | C=CCOc1c(C)c(C)c2c(c1C)CC[C@@](C)(COc1ccc(/C=C3\SC(=O)NC3=O)cc1OC)O2 |  |  |  | 
15 |  |  | C=CCOc1c(C)c(C)c2c(c1C)CCC(C)(COc1cccc(/C=C3\SC(=O)NC3=O)c1)O2 (stereo not given) | 75 | 92 | 84 | 
16 |  |  | C=CCOc1c(C)c(C)c2c(c1C)CC[C@](C)(COc1ccc(/C=C3\SC(=O)NC3=O)cc1OC)O2 |  |  |  | Active
17 |  |  | CC(C)=CCOc1c(C)c(C)c2c(c1C)CCC(C)(COc1ccc(/C=C3\SC(=O)NC3=O)cc1C)O2 (stereo not given) | 27 | 56 | 89 | 
18 |  |  | Cc1c(C)c2c(c(C)c1OC/C=C/c1ccccc1)CCC(C)(COc1ccc(/C=C3\SC(=O)NC3=O)cc1)O2 (stereo not given) | 43 | 65 | 92 | 
19 | 9 |  | CCCCOc1c(C)c(C)c2c(c1C)CCC(C)(COc1ccc(CC3SC(=O)NC3=O)cc1C(F)(F)F)O2 (stereo not given) |  |  |  | 
20 |  | 55 | Cc1c(C)c2c(c(C)c1O)CCC(C)(COc1ccc(/C=C3\SC(=O)NC3=O)cc1)O2 (stereo not given) |  |  |  | 
21 |  |  | CC(C)=CCOc1c(C)c(C)c2c(c1C)CCC(C)(COc1ccc(/C=C3\SC(=O)NC3=O)cc1F)O2 (stereo not given) | 64 | 87 | 95 | 

Reference: ChEMBL document CHEMBL1137411, “Development of small-molecule cyclin D1-ablative agents” (J Med Chem, 2006)
